SMILES strings stand for the structures. Active and inactive are the calls of the source. The rule behind the calls is not given here. A value given as a limit tells only on which side of the number the result lay.

For the first series, the target named is T1, Cystic fibrosis transmembrane conductance regulator (Homo sapiens, UniProt P13569). Kind of series: Activation of human CFTR expressed in FRT cells co-expressing YFP assessed as increase in forskolin-stimulated iodide influx measured after 10 mins for 2 to 12 sec by fluorescence assay.
Details: not given
The format is cell-based.
Target sequence in this assay (P13569 whole entry): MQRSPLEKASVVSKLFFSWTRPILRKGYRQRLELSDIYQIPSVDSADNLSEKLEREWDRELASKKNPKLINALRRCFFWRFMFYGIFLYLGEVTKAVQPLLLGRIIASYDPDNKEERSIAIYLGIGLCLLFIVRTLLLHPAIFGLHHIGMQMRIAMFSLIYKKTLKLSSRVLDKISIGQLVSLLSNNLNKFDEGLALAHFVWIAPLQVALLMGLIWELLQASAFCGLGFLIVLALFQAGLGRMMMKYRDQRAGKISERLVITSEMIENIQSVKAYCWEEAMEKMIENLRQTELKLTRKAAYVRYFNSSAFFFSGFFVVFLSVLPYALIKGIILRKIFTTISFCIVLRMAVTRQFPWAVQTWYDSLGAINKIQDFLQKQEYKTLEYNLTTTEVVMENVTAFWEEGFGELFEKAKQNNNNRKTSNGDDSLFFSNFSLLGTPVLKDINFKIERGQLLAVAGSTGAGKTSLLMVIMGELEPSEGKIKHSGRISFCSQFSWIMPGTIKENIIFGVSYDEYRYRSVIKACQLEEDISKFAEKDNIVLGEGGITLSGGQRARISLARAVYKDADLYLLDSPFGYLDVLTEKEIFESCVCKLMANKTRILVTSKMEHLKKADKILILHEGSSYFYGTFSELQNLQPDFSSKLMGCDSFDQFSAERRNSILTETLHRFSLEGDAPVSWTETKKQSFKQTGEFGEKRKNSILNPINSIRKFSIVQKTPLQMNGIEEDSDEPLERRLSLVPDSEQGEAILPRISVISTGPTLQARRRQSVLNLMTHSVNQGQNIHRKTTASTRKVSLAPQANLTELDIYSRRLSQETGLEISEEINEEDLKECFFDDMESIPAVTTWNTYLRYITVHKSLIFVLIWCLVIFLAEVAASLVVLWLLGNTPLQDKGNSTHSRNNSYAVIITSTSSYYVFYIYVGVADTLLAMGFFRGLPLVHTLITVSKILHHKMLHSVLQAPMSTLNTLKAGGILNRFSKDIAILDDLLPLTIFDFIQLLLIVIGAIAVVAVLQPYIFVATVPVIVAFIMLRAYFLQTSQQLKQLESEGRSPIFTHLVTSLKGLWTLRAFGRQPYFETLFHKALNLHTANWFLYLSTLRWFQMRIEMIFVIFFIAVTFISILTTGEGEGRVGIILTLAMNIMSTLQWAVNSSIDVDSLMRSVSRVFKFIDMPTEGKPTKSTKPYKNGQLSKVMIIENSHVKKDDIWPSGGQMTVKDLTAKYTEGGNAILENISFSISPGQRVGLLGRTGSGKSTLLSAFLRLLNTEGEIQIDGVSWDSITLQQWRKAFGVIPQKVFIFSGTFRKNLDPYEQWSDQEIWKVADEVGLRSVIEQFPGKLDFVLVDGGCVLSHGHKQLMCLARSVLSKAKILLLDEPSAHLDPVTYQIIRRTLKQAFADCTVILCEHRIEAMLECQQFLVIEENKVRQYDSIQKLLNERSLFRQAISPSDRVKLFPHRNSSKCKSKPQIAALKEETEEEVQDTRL
In the case of `CCN(CC)c1nc(Nc2ccc3[nH]ncc3c2)nc(OC(C(F)(F)F)C(F)(F)F)n1`, the concentration for a half-maximal effect (EC50) is 2800 nM. The same measure, in the same setting: the figure for `CCN(CC)c1nc(Nc2cccc(Cl)c2)nc(OC(C(F)(F)F)C(F)(F)F)n1` is 2800 nM; for `CCN(CC)c1nc(Nc2ccc([N+](=O)[O-])cc2)nc(OC(C(F)(F)F)C(F)(F)F)n1` it is 18000 nM. On the same count and under the same terms, the same measure for `CCN(CC)c1nc(Nc2ccc(C(=O)O)cc2)nc(OCC(F)(F)C(F)F)n1`: 2500 nM; for `CCN(CC)c1nc(Nc2cccc([N+](=O)[O-])c2)nc(OC(C(F)(F)F)C(F)(F)F)n1`: 200 nM.

Another series has as its target T1, Cystic fibrosis transmembrane conductance regulator. Kind of series: Activation of human CFTR expressed in FRT cells co-expressing YFP assessed as increase in forskolin-stimulated iodide influx at 10 uM measured after 10 mins for 2 to 12 sec by fluorescence assay. The format is cell-based.
Details: not given
The essentials: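 FRT cells stably coexpressing human wild-type CFTR and YFP-H148Q halide sensor; PBS wash, then 10 min with compound in PBS containing 125 nM forskolin. Plate reader: 2 s baseline, then 12 s after rapid iodide-containing solution addition; initial iodide influx rate taken as linear measure of channel function.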
Target sequence in this assay (P13569 whole entry, looked up): as the sequence (P13569 whole entry) above
As for `CC(C)(C)Nc1nc(Nc2ccc(OC(F)(F)Cl)cc2)nc(OCC(F)(F)F)n1`, the outcome was inactive.

In the case of `CN(C)c1nc(Nc2ccc(OC(F)(F)F)cc2)nc(OCC(F)(F)F)n1`, the result was inactive. On the same count and under the same terms, the same measure for `CCC(C)Nc1nc(Nc2ccc([N+](=O)[O-])cc2)nc(OC(C(F)(F)F)C(F)(F)F)n1` (configuration not stated): “inactive”.

Regarding `Cc1ccc(Nc2nc(OC(C(F)(F)F)C(F)(F)F)nc(N3CCCCC3)n2)cc1`, the outcome was inactive. On to `CCN(CC)c1nc(Nc2ccccc2)nc(OC(C(F)(F)F)C(F)(F)F)n1`, for which the outcome was Active.

Turning to `O=[N+]([O-])c1ccc(Nc2nc(OC(C(F)(F)F)C(F)(F)F)nc(OC(C(F)(F)F)C(F)(F)F)n2)cc1`, the outcome was inactive. On the same count and under the same terms, the entry for `O=[N+]([O-])c1cccc(Nc2nc(OC(C(F)(F)F)C(F)(F)F)nc(OC(C(F)(F)F)C(F)(F)F)n2)c1` is “inactive”; for `CC(=O)c1ccc(Nc2nc(OC(C(F)(F)F)C(F)(F)F)nc(OC(C(F)(F)F)C(F)(F)F)n2)cc1` it is “inactive”; for `CC(=O)N1CCN(c2nc(Nc3ccccc3C(=O)c3ccccc3)nc(OC(C(F)(F)F)C(F)(F)F)n2)CC1` it is “inactive”. The same measure, in the same setting: the entry for `CC(C)Nc1nc(Nc2ccc([N+](=O)[O-])cc2)nc(OC(C(F)(F)F)C(F)(F)F)n1` is “inactive”; for `COc1ccc(Nc2nc(NC3CCCCC3)nc(OC(C(F)(F)F)C(F)(F)F)n2)cc1` it is “inactive”; for `COc1nc(Nc2ccc([N+](=O)[O-])cc2)nc(OC)n1` it is “inactive”.

`C=CCNc1nc(Nc2cccc([N+](=O)[O-])c2)nc(OC(C(F)(F)F)C(F)(F)F)n1`: the outcome was Active. The same measure, in the same setting: the same measure for `Cc1ccc(Nc2nc(OC(C(F)(F)F)C(F)(F)F)nc(OC(C(F)(F)F)C(F)(F)F)n2)cc1`: “inactive”; for `COc1nc(Nc2ccc(OC)c(Cl)c2)nc(OC)n1`: “inactive”. Still for that read-out and setting: the entry for `FC(F)(F)C(Oc1nc(Nc2ccccc2)nc(OC(C(F)(F)F)C(F)(F)F)n1)C(F)(F)F` is “inactive”; for `O=[N+]([O-])c1ccccc1Nc1nc(OC(C(F)(F)F)C(F)(F)F)nc(OC(C(F)(F)F)C(F)(F)F)n1` it is “inactive”; for `CNc1nc(Nc2ccc(C(C)=O)cc2)nc(OC(C(F)(F)F)C(F)(F)F)n1` it is “inactive”. Same read-out and setting: the same measure for `FC(F)(F)C(Oc1nc(N2CCCCCC2)nc(N(c2ccccc2)c2ccccc2)n1)C(F)(F)F`: “inactive”; for `CNc1nc(Nc2ccccc2C(F)(F)F)nc(OC(C(F)(F)F)C(F)(F)F)n1`: “inactive”. In the case of `Fc1ccc(Nc2nc(OC(C(F)(F)F)C(F)(F)F)nc(N3CCCCC3)n2)cc1`, the outcome was inactive. The same measure, in the same setting: the same measure for `CNc1nc(Nc2ccc(OC(F)(F)Cl)cc2)nc(OCC(F)(F)F)n1`: “inactive”; for `FC(F)(F)COc1nc(Nc2ccc(OC(F)(F)F)cc2)nc(NC2CC2)n1`: “inactive”; for `FC(F)(F)COc1nc(Nc2ccc(OC(F)(F)Cl)cc2)nc(OCC(F)(F)F)n1`: “inactive”.

`FC(F)(F)C(Oc1nc(Nc2ccc(Cl)cc2)nc(N2CCOCC2)n1)C(F)(F)F`: the outcome was inactive.

As to `FC(F)(F)COc1nc(Nc2ccccc2)nc(OCC(F)(F)F)n1`, the result was inactive.

With `CNc1nc(Nc2ccc([N+](=O)[O-])cc2)nc(OCC(F)(F)C(F)F)n1`, the result was Active. The same measure, in the same setting: the entry for `FC(F)(F)C(Oc1nc(Nc2cccnc2)nc(OC(C(F)(F)F)C(F)(F)F)n1)C(F)(F)F` is “inactive”. Still for that read-out and setting: the entry for `Cc1ccccc1Nc1nc(OC(C(F)(F)F)C(F)(F)F)nc(OC(C(F)(F)F)C(F)(F)F)n1` is “inactive”.

Tested on in another series: not listed separately
Kind of series: Metabolic stability in rat hepatic microsomes assessed as parent compound remaining at 5 uM after 15 mins in presence of NADPH by LC-MS analysis. The format is ADME, Microsome. The settings on record: liver microsomes, read-out: Stability. The essentials: (§1)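 Compound at 5 μM incubated at 37 °C with rat liver microsomes (1 mg/mL) in potassium phosphate buffer with 1 mM NADPH; quenched with ice-cold EtOAc, centrifuged, supernatant analysed by LC/MS (C18, water/acetonitrile with 0.1% formic acid gradient, UV 254 nm) for parent remaining; mean ± SEM, n = 3.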
`CCN(CC)c1nc(Nc2ccccc2)nc(OC(C(F)(F)F)C(F)(F)F)n1`: the remaining at […], 5 µM is below 40%.

Tested on in the next series: not listed separately
Kind of series: Metabolic stability in rat hepatic microsomes assessed as parent compound remaining at 5 uM after 60 mins in presence of NADPH by LC-MS analysis. The format is ADME, Microsome. The following applies: liver microsomes, read-out: Stability. The method, boiled down: as §1
On to `CCN(CC)c1nc(Nc2ccc3ncoc3c2)nc(OC(C(F)(F)F)C(F)(F)F)n1`, for which the remaining at 1 h, 5 µM is 60%.

A further series deals with Mus musculus. Kind of series: Induction of tear secretion in mouse at 250 pmol administered as single topical dose up to 8 hrs by phenol red thread test. The format is functional.
Details: not given
The method, boiled down: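 Mice 8–12 weeks (25–35 g); single ocular dose of 250 pmol (100 μM) in 2.5 μL vehicle (0.3% CMC in Ringer's), both eyes treated identically, vehicle control. Tear volume by phenol red thread, 10 s in lateral canthus under isoflurane, before and at set times after dosing. 5 mice, 10 eyes per condition; two-way ANOVA with Dunnett test.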
As for `CCN(CC)c1nc(Nc2ccccc2)nc(OC(C(F)(F)F)C(F)(F)F)n1`, the result was Active.

Source of the values: ChEMBL document CHEMBL3997791, “Nanomolar-Potency Aminophenyl-1,3,5-triazine Activators of the Cystic Fibrosis Transmembrane Conductance Regulator (CFTR) Chloride Channel for Prosecretory Therapy of Dry Eye Diseases” (J Med Chem, 2017).
